Measurements as given in ChEMBL document CHEMBL2417499, “Structure-activity relationship studies of Niemann-Pick type C1-like 1 (NPC1L1) ligands identified by screening assay monitoring pharmacological chaperone effect” (Bioorg Med Chem, 2013).
Calls of active or inactive are those of the source. The rule behind the calls is not given here.

Legend:
Type in all cases: cell-based
[1] = Binding affinity to human GFP-tagged NPC1L1 L1072T/L1168I mutant expressed in HEK293 cells assessed as localization to endoplasmic reticulum and plasma membrane after 24 hrs by fluorescence microscopic analysis
How it was run: (§1)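 HEK293 cells stably expressing the GFP-tagged construct (G418 0.4 mg/mL) were seeded at 6,000 cells/well in DMEM with 1% FBS on poly-lysine-coated glass. On day 2 they were treated for 24 h, final DMSO 0.1%. Cells were fixed in 3.7% formaldehyde and imaged at ×100. Across 25 images, cells were scored ER 0 to PM 1 and averaged as % plasma membrane localization. EC50 was taken from this score.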

[2] = Binding affinity to human GFP-tagged NTD-deleted NPC1L1 L1072T/L1168I mutant expressed in HEK293 cells assessed as localization to plasma membrane after 24 hrs by fluorescence microscopic analysis; how it was run: as §1
HEK293 = experiment: Binding affinity to human GFP-tagged NPC1L1 L1072T/L1168I mutant expressed in HEK293 cells assessed as localization to endoplasmic reticulum and plasma membrane at 10 uM after 24 hrs by fluorescence microscopic analysis
How it was run: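 HEK293 cells stably expressing NPC1L1-GFP mutant from a CMV promoter, kept under G418 (0.4 mg/mL). Seeded at 6,000 cells/well on poly-lysine-coated glass in DMEM with 1% FBS. Dosed next day in 0.1% DMSO final for 24 h, then fixed in 3.7% formaldehyde and imaged at ×100. Each cell in 25 images scored ER 0 to PM 1; mean reported as % plasma membrane localization.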

| SMILES | EC50 ([1]; read-out: EC50) | other results |
| --- | --- | --- |
| C[C@H](CCC(=O)O)[C@H]1CC[C@H]2[C@@H]3CC=C4C[C@@H](O)CC[C@]4(C)[C@H]3CC[C@]12C | > 10 µM | – |
| CNC(=O)CC[C@@H](C)[C@H]1CC[C@H]2[C@@H]3CC=C4C[C@@H](O)CC[C@]4(C)[C@H]3CC[C@]12C | > 10 µM | – |
| CCCN(CCC)C(=O)O[C@H]1CC[C@@]2(C)C(=CC[C@H]3[C@@H]4CC[C@H]([C@H](C)CCC(=O)N(C)C)[C@@]4(C)CC[C@@H]32)C1 | 3 µM | EC50 [2]: 8 µM |
| CC(C)CCC[C@@H](C)[C@H]1CC[C@H]2[C@@H]3C[C@@H](O)[C@H]4C[C@@H](OC(=O)N(CCO)CCO)CC[C@]4(C)[C@H]3CC[C@]12C | 2 µM | – |
| CCCCN(CCCC)C(=O)CC[C@@H](C)[C@H]1CC[C@H]2[C@@H]3CC=C4C[C@@H](O)CC[C@]4(C)[C@H]3CC[C@]12C | > 3 µM | – |
| CC(C)CCC[C@@H](C)[C@H]1CC[C@H]2[C@@H]3C(=O)C=C4C[C@@H](O)CC[C@]4(C)[C@H]3CC[C@]12C [7-OXOCHOLESTEROL] | 9.7 µM | – |
| C[C@H](CCC(=O)N(C)C)[C@H]1CC[C@H]2[C@@H]3CC=C4C[C@@H](OC(N)=O)CC[C@]4(C)[C@H]3CC[C@]12C | 8.5 µM | EC50 [2]: > 10 µM |
| C[C@H](CCC(=O)N(C)C)[C@H]1CC[C@H]2[C@@H]3CC=C4C[C@@H](O)CC[C@]4(C)[C@H]3CC[C@]12C | 0.8 µM | – |
| CC(C)CCC[C@@H](C)[C@H]1CC[C@H]2[C@@H]3[C@@H](O)C=C4C[C@@H](OC(=O)N(CCO)CCO)CC[C@]4(C)[C@H]3CC[C@]12C | 2 µM | – |
| CC(C)CCC[C@@H](C)[C@H]1CC[C@H]2[C@@H]3C[C@@H](O)[C@H]4C[C@@H](O)CC[C@]4(C)[C@H]3CC[C@]12C | 9.7 µM | – |
| CC(C)CCC[C@@H](C)[C@H]1CC[C@H]2[C@@H]3[C@@H](O)C=C4C[C@@H](O)CC[C@]4(C)[C@H]3CC[C@]12C | 10 µM | – |
| CC(C)CC[C@@H](O)[C@@H](C)[C@H]1CC[C@H]2[C@@H]3CC=C4C[C@@H](O)CC[C@]4(C)[C@H]3CC[C@]12C | – | Activity (HEK293): inactive |
| C[C@H](CCC(=O)N(C)C)[C@H]1CC[C@H]2[C@@H]3CC=C4C[C@@H](OC(=O)N5CCOCC5)CC[C@]4(C)[C@H]3CC[C@]12C | 2.3 µM | EC50 [2]: 6.2 µM |
| CC(C)CCC[C@@H](C)[C@H]1CC[C@H]2[C@@H]3CC=C4C[C@@H](O)CC[C@]4(C)[C@H]3CC[C@]12C | – | Activity (HEK293): inactive |
| CC(C)CCC[C@@H](C)[C@H]1CC[C@H]2[C@@H]3CC(=O)[C@H]4C[C@@H](OC(=O)N(CCO)CCO)CC[C@]4(C)[C@H]3CC[C@]12C | 3.8 µM | – |
| CC(C)CCC[C@@H](C)[C@H]1CC[C@H]2[C@@H]3CC=C4C[C@@H](OC(=O)N(CCO)CCO)CC[C@]4(C)[C@H]3CC[C@]12C | – | EC50 [1]: Not Active |
| CC(C)CCC[C@@H](C)[C@H]1CC[C@H]2[C@@H]3CC(=O)[C@H]4C[C@@H](O)CC[C@]4(C)[C@H]3CC[C@]12C [5alpha-CHOLESTAN-3beta-OL-6-ONE] | 2.8 µM | – |
| CC(C)CCC[C@@H](C)[C@H]1CC[C@H]2[C@@H]3C[C@H](O)[C@H]4C[C@@H](OC(=O)N(CCO)CCO)CC[C@]4(C)[C@H]3CC[C@]12C | 1.1 µM | – |
| CC(C)CCC[C@@H](C)[C@H]1CC[C@H]2[C@@H]3C[C@@H](O)[C@@]4(O)C[C@@H](OC(=O)N(CCO)CCO)CC[C@]4(C)[C@H]3CC[C@]12C | 8.1 µM | – |
| C[C@H](CCCO)[C@H]1CC[C@H]2[C@@H]3CC=C4C[C@@H](O)CC[C@]4(C)[C@H]3CC[C@]12C | – | EC50 [1]: Not Active |
| CCN(CC)C(=O)O[C@H]1CC[C@@]2(C)C(=CC[C@H]3[C@@H]4CC[C@H]([C@H](C)CCC(=O)N(C)C)[C@@]4(C)CC[C@@H]32)C1 | 1.8 µM | EC50 [2]: 4.2 µM |
| C[C@H](CCC(=O)N(C)C)[C@H]1CC[C@H]2[C@@H]3CC=C4C[C@@H](OC(=O)N(C)C)CC[C@]4(C)[C@H]3CC[C@]12C | 1.1 µM | EC50 [2]: 4.7 µM |
| CC(C)CCC[C@@H](C)[C@H]1CC[C@H]2[C@@H]3C(=O)C=C4C[C@@H](OC(=O)N(CCO)CCO)CC[C@]4(C)[C@H]3CC[C@]12C | 3.8 µM | – |
| C[C@H](CCC(=O)N(C)C)[C@H]1CC[C@H]2[C@@H]3CC=C4C[C@@H](OC(=O)N5CCN(C)CC5)CC[C@]4(C)[C@H]3CC[C@]12C | 2.9 µM | EC50 [2]: > 10 µM |
| C[C@]12CC[C@H](O)CC1=CC[C@@H]1[C@@H]2CC[C@]2(C)C(=O)CC[C@@H]12 | – | Activity (HEK293): inactive |
| C[C@H](CCC(N)=O)[C@H]1CC[C@H]2[C@@H]3CC=C4C[C@@H](O)CC[C@]4(C)[C@H]3CC[C@]12C | > 10 µM | – |
| CC(C)CCC[C@@H](C)[C@H]1CC[C@H]2[C@@H]3C[C@H](O)[C@H]4C[C@@H](O)CC[C@]4(C)[C@H]3CC[C@]12C | 8.5 µM | – |
| CC(C)CCC[C@](C)(O)[C@H]1CC[C@H]2[C@@H]3CC=C4C[C@@H](O)CC[C@]4(C)[C@H]3CC[C@@]21C | – | Activity (HEK293): inactive |
| C[C@H](CCC(C)(C)O)[C@H]1CC[C@H]2[C@@H]3CC=C4C[C@@H](O)CC[C@]4(C)[C@H]3CC[C@]12C | > 10 µM | – |
